High-throughput results deposited in PubChem by several laboratories.
Platelet DG rel – inhibitors of platelet dense granule secretion, primary screen, cell-based, MLPCN, human platelets; inhibition, %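 (compounds screened at 7.5 µM in platelet-rich plasma)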; human platelet-rich plasma, SFLLRN dense granule ATP release, luminescence; AID 1663, 2009; 0.22% of 300,000 active;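 active = mean replicate score, as percent of positive control, at or above 50; inconclusive = mean below 50 but at least one replicate at or above 50; inactive = mean and every replicate below 50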
SENP1 inh – human SENP1 catalytic domain inhibitors, primary screen, biochemical, FRET, uHTS; inhibition, % at 10 µM; recombinant SENP1 catalytic domain, CyPet-SUMO1-YPet FRET cleavage; 0.21% of 360,000 active; Sentrin-specific protease 1 (Homo sapiens), Q9P0U3; AID 624204, 2012;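 active = inhibition at least 30% at 10 µM, raw YFP signal under a set limit, fluorescence ratio 0.5 to 1.5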;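 also: 0% = enzyme with DMSO and 100% = no enzyme wells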
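Controls: no-enzyme wells low, DMSO-plus-enzyme wells high control. Test system: human recombinant His6-tagged SENP1 catalytic domain enzyme. Reagent: SFCypet-SUMO1-SFYpet FRET protein substrate, 25 nM final. Doses: one dose per compound, 10 µM, 0.5% DMSO. Detection: FRET, CFP and YFP emission. Timing: 50 min reaction at room temperature.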
VLA-4 inh – inhibition in human VLA-4 binding assay, primary screen, VLA-4 allosteric modulator project, MLPCN library, flow cytometry, VLA-4 expressing cells; inhibition, % (about 7 µM as worked out from the volumes in the protocol); Integrin alpha-4 (Homo sapiens), P13612; AID 2557, 2010; 0.2% of 330,000 active; ligand binding flow cytometry; in the data active = inhibition above about 50%
Target sequence (P13612 whole entry, looked up): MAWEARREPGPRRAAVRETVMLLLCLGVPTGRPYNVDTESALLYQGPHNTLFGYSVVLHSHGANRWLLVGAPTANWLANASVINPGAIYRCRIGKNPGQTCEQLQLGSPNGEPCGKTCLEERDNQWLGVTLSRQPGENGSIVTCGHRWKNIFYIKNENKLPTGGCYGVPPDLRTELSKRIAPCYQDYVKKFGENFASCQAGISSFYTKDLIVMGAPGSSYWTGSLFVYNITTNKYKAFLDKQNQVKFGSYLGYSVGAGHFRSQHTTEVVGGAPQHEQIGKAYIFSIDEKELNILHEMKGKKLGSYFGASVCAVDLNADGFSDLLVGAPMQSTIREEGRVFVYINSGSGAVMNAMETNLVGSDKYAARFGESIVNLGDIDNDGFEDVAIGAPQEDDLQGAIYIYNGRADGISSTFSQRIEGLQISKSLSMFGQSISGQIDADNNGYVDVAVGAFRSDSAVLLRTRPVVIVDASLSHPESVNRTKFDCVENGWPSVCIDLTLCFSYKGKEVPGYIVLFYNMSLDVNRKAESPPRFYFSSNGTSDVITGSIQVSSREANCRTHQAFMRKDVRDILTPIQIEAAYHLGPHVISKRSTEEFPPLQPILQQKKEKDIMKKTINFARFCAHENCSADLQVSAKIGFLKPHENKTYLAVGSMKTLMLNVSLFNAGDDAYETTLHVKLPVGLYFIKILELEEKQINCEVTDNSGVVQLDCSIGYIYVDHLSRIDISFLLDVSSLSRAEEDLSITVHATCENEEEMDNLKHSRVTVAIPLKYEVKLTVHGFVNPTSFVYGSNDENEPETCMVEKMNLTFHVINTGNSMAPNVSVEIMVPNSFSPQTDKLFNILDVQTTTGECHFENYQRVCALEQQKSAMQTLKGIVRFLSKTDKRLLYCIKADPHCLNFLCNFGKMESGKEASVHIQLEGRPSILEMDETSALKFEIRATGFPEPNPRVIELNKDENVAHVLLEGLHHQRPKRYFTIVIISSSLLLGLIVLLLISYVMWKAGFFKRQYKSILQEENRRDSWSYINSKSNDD
Myeloid diff MLP – induction of myeloid progenitor differentiation, primary screen, cell-based, flow cytometry, MLPCN library | calls only at 10 µM | AID 624256, 2012 | 1% of 360,000 active | ER-HoxA9 myeloid progenitors, lysozyme-GFP differentiation;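 active = normalized GFP-positive differentiation at or above the plate's own cutoff, the solvent-only control mean plus 3 SD; inconclusive = no clear call, values can overlap the other calls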;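 also: cells exposed to compound for four days before flow analysis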
Myeloid diff CP1 – inducers of myeloid progenitor differentiation, confirmation, cell-based, GFP/Mac1 flow cytometry, cherry pick 01 | shares compounds with Myeloid diff MLP | ER-HoxA9 myeloid progenitors, GFP/Mac1 double-positive flow | calls only | 2% of 2,300 active | AID 651706, 2012;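 active = share of green or green-and-red cells above 9 and 9% in run 1 or 4 and 3% in run 2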
GFP autofluor – compound fluorescence in myeloid differentiation counter-screen | shares compounds with Myeloid diff MLP | ER-HoxA9 myeloid progenitors, no estrogen, GFP autofluorescence flow cytometry; vehicle wells 0%, positive control 100% | fluorescence response, % (test concentration not listed) | 7.4% of 2,300 active | AID 651707;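 active = over 5% cells positive for green fluorescent reporter, or over 2% positive for both it and APC stain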;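 also: range taken on the double positive population between DMSO and positive control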
Numbers without * were called inactive. Only some compounds are listed: those with a hit (about 1.5% of all), similar ones and a draw of the others.

Screening CCN(CC(=O)Nc1ccc(NC(C)=O)cc1)C(=O)CN1C(=O)NC(C)(c2ccc3ccccc3c2)C1=O (stereo not given) returned SENP1 inh 0 and Myeloid diff MLP inactive.
Cc1cnc(NC(=O)Cc2ccccc2Cl)s1 was read as Platelet DG rel -4, SENP1 inh -1, VLA-4 inh 19, Myeloid diff MLP inactive, Myeloid diff CP1 inactive and GFP autofluor 0.
Screening CN(C)c1ccc(/C=C2\C(=N)N3N=C(CC(=O)N4CCCC4)SC3=NC2=O)cc1Br returned Platelet DG rel 0, SENP1 inh -17, VLA-4 inh 26 and Myeloid diff MLP inactive.
`O=C(C1CCC(=O)N(C2CCCC2)C1)N1CCN(c2ccc(Cl)cc2)CC1` (stereo not given) gave Platelet DG rel 8, SENP1 inh -4, VLA-4 inh 7 and Myeloid diff MLP inactive.
Screening CCOC(=O)C1=C(CN2c3ccccc3CC2C)NC(=O)NC1c1ccccc1 (stereo not given) returned Platelet DG rel 5, SENP1 inh -25, VLA-4 inh -1, Myeloid diff MLP active, Myeloid diff CP1 inactive and GFP autofluor 1.
`COc1ccc(CNC(=O)Nc2cccs2)cc1OC` gave Platelet DG rel -4, SENP1 inh -8, VLA-4 inh -9 and Myeloid diff MLP inactive.
Screening CC(C)c1nnc(NC(=O)Cn2nc(-c3ccc4c(c3)OCCO4)ccc2=O)s1 returned Platelet DG rel 6, SENP1 inh 3, VLA-4 inh 8, Myeloid diff MLP active, Myeloid diff CP1 inactive and GFP autofluor 0.
`CN1C(=O)/C(=C/c2cn(CC(=O)N3CCCCC3)c3ccccc23)NC1=S` gave SENP1 inh -31, VLA-4 inh -2, Myeloid diff MLP active, Myeloid diff CP1 inactive and GFP autofluor 97*.
`O=C(N/N=C/c1cccc(O)c1)c1ccc(COc2cccc3cccnc23)cc1` gave Platelet DG rel 9, SENP1 inh 0, VLA-4 inh 48, Myeloid diff MLP active, Myeloid diff CP1 inactive and GFP autofluor 0.
COc1cc2sc(-c3ccc(S(C)(=O)=O)cc3)c(-c3ccc4c(c3)OCO4)c2cc1OC was read as SENP1 inh -4, VLA-4 inh 3 and Myeloid diff MLP inactive.
`Cc1ccc(-n2c(C)cc(/C=C3/SC(=O)N(CC(=O)N4CCOCC4)C3=O)c2C)nc1` gave Platelet DG rel 0 and VLA-4 inh 9.
Screening COc1ccccc1NC(=O)CSc1nnnn1-c1ccc2c(c1)OCO2 returned Platelet DG rel -4, SENP1 inh 4, VLA-4 inh 10, Myeloid diff MLP inactive, Myeloid diff CP1 inactive and GFP autofluor 0.
Clc1nssc1=Nc1ccc(Br)cc1 was read as Platelet DG rel -16, SENP1 inh 1 and Myeloid diff MLP inactive.
For Cc1cccc(NC(=O)CC2CCC2)c1 the results were Platelet DG rel 1, SENP1 inh -1, VLA-4 inh -5, Myeloid diff MLP inactive, Myeloid diff CP1 inactive and GFP autofluor 0.
`Cc1nc(C)c(C(=O)OC(C)C(=O)Nc2ccc(F)cc2)s1` (stereo not given) gave SENP1 inh -1, VLA-4 inh 7 and Myeloid diff MLP inactive.
For O=C(c1ccccc1)c1ccc(C(=O)N2CCN(c3ccccc3Cl)CC2)cc1 the results were SENP1 inh 3, VLA-4 inh 1, Myeloid diff MLP inactive, Myeloid diff CP1 inactive and GFP autofluor 0.
Screening O=C(CSc1ccc2nnc(-c3cccc(F)c3)n2n1)NCC1CCCO1 (stereo not given) returned Platelet DG rel -4, SENP1 inh 1, VLA-4 inh -2 and Myeloid diff MLP inactive.
Cc1ccc(-c2nnc(Nc3ccccc3)c3ccccc23)cc1S(=O)(=O)NCC1CCCO1 (stereo not given) was read as Platelet DG rel 4, SENP1 inh -1, VLA-4 inh 24 and Myeloid diff MLP inactive.
`COc1cccc(CN(CC(=O)NC2CCCC2)C(=O)CCC(=O)Nc2cc(C)on2)c1` gave SENP1 inh 0, VLA-4 inh 8 and Myeloid diff MLP inactive.
Screening CNc1ccc(C(O)(C(F)(F)F)C(F)(F)F)cc1C(O)(C(F)(F)F)C(F)(F)F returned Platelet DG rel -1, SENP1 inh 1, VLA-4 inh -2, Myeloid diff MLP active, Myeloid diff CP1 inactive and GFP autofluor 1.
`CCCC(CNC(C)=O)(C1=CCCCC1)c1ccccc1` (stereo not given) gave SENP1 inh 5 and Myeloid diff MLP inactive.
For COc1ccc(Cl)cc1NC(=O)C1CSC(c2ccncc2)=N1 (stereo not given) the results were Platelet DG rel 3, SENP1 inh -2, VLA-4 inh 32, Myeloid diff MLP active, Myeloid diff CP1 inactive and GFP autofluor 0.
For Cc1ccc(-c2n[nH]c(=O)c3ccccc23)c(C)c1 the results were Platelet DG rel -10, SENP1 inh 0, VLA-4 inh 7 and Myeloid diff MLP inactive.
For O=C(CCCN1C(=O)c2cccc3cccc(c23)C1=O)N1CCN(c2ccc(F)cc2)CC1 the results were Platelet DG rel 5, SENP1 inh -2, VLA-4 inh 2 and Myeloid diff MLP inactive.
CCOc1ccccc1NC(=O)CCNS(=O)(=O)c1ccccc1 was read as Platelet DG rel 0, SENP1 inh 1, VLA-4 inh 16, Myeloid diff MLP active, Myeloid diff CP1 inactive and GFP autofluor 0.
For CCOc1ccccc1C(=O)Nc1nnc(Cc2ccc(OC)c(OC)c2)s1 the results were Platelet DG rel 6, SENP1 inh 2, VLA-4 inh 3 and Myeloid diff MLP inactive.
For Nc1nc(SCc2ccccc2)c2ncn(C3CCCCC3)c2n1 the results were SENP1 inh 0 and Myeloid diff MLP inactive.
`O=C(Nc1ccc(OCc2ccccc2)cc1)c1ccccc1` gave Platelet DG rel 12, SENP1 inh 1, VLA-4 inh 22 and Myeloid diff MLP inactive.
For COc1ccc(NS(=O)(=O)c2cc([N+](=O)[O-])ccc2NN=Cc2ccccc2OCC(=O)O)cc1 the results were SENP1 inh -22, VLA-4 inh 11 and Myeloid diff MLP inactive.
